Screens: PubChem, several laboratories
An excerpt weighted towards active compounds, which were near 2.9% of everything screened.
SENP6 block: SENP6 protease inhibitors, primary screen, biochemical, luminescence, uHTS; 1.8% of 330,000 active; Sentrin-specific protease 6 (Homo sapiens), Q9GZR1; Recombinant SENP6 catalytic domain, aminoluciferin luminescence; inhibition, % at 10 µM;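 active means inhibition above about 50% at the single tested dose, limit read from the data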
Target sequence (Q9GZR1 628-1112 limits assumed): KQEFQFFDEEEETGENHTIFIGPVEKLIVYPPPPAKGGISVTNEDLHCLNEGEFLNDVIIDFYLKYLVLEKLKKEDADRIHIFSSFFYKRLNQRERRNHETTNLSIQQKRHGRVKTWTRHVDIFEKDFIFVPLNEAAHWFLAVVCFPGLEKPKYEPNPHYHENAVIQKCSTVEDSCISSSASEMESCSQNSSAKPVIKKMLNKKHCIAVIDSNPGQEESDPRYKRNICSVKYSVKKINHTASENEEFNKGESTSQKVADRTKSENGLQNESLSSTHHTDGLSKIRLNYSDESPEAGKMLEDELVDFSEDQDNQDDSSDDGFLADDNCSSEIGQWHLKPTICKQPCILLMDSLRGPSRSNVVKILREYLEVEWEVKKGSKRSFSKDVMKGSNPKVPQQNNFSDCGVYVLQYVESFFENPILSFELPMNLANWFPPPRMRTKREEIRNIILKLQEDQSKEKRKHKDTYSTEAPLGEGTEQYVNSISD
HSP90 refold inh: HSP90 inhibitors, primary screen, cell lysate, luminescence; AID 1789, 2009; Heat shock protein HSP 90 (rabbit reticulocyte lysate; luciferase refolding); 0.91% of 290,000 active; Rabbit reticulocyte lysate, luciferase refolding luminescence, 3 h; inhibition, % at 5.6 µM;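 active means inhibition above the screen-wide mean plus 3 SD, computed separately per campaign, cut at about 16% in these data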;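 further: inhibitors lower the luminescence because luciferase stays unfolded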
SENP8 block-1: SENP8 protease inhibitors, primary screen, biochemical, luminescence | purified SENP8, Z-RLRGG-aminoluciferin cleavage | inhibition, % at 10 µM | 1.2% of 330,000 active; in the data active means inhibition above about 50%
Target sequence (Q96LD8 whole entry, looked up): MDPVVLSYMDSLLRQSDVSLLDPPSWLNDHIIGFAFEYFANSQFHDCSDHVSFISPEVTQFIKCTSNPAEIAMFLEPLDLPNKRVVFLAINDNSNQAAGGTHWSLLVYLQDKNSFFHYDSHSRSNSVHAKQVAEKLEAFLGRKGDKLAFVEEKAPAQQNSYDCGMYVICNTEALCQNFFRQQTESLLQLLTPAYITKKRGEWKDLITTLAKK
SENP8 block-2: human SENP8 protease inhibitors, primary screen, biochemical, fluorescence, Nedd8 protein substrate, uHTS; recombinant SENP8; inhibition, % at 20 µM; 0.64% of 360,000 active; in the data active means inhibition mostly above about 40%, no sharp cut-off; inactive means mostly below about 27%
SENP1 inh: human SENP1 catalytic domain inhibitors, primary screen, biochemical, FRET, uHTS | Sentrin-specific protease 1 (Homo sapiens), Q9P0U3 | recombinant SENP1 catalytic domain, CyPet-SUMO1-YPet FRET cleavage | inhibition, % at 10 µM | 0.21% of 360,000 active;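 active means inhibition at least 30% at 10 µM, raw YFP signal under a set limit, fluorescence ratio 0.5 to 1.5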
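Controls: no-enzyme wells low, DMSO-plus-enzyme wells high control. Test system: human recombinant His6-tagged SENP1 catalytic domain enzyme. Reagent: SFCypet-SUMO1-SFYpet FRET protein substrate, 25 nM final. Doses: one dose per compound, 10 µM, 0.5% DMSO. Detection: FRET, CFP and YFP emission. Timing: 50 min reaction at room temperature.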
SENP7 block: SENP7 protease inhibitors, primary screen, biochemical, luminescence, uHTS; 1.5% of 330,000 active; AID 434973, 2010; recombinant SENP7, Z-RLRGG-aminoluciferin luminescence, 40 min; Sentrin-specific protease 7 (Homo sapiens), Q9BQF6; inhibition, % at 5 µM;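 active means inhibition above about 50% at the single test dose, limit read from the data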
SENP8 inh conf: human SENP8 protease inhibitors, confirmation, biochemical, Nedd8 protein substrate, single concentration | shares compounds with SENP8 block-2 | purified SENP8, Nedd8-AMC/pro-Nedd8 cleavage fluorescence, 30 min | inhibition, % at 25 µM | 15% of 1,400 active | AID 624319, 2012; in the data active means inhibition mostly above about 39%, no sharp cut-off; inactive means mostly below about 34%
SENP1 conf: human SENP1 catalytic domain inhibitors, confirmation, biochemical, FRET endpoint, single concentration; 34% of 520 active; shares compounds with SENP1 inh; recombinant SENP1, CyPet-SUMO1-YPet FRET cleavage; inhibition, % at 10 µM; AID 651678, 2012; in the data active means inhibition mostly above about 35%, no sharp cut-off; inactive means mostly below about 32%
SENP1 kin conf: human SENP1 catalytic domain inhibitors, confirmation, biochemical, kinetic FRET, single concentration | shares compounds with SENP1 inh | recombinant SENP1, CyPet-SUMO1-YPet FRET kinetic cleavage | inhibition, % at 10 µM | 26% of 520 active; in the data active means inhibition mostly above about 32%, no sharp cut-off; inactive means mostly below about 29%
Large screens that a line does not name were inactive (follow-up assays come after a bar, where shown).

C/C(=N\OC(=O)c1ccc(C)cc1)c1c(C)nc2cc(C)ccn12	none
O=[N+]([O-])c1ccc(NCc2ccccc2N2CCC(CO)CC2)nc1	none
Cc1ccc(C(=O)CCC(=O)OCC(=O)Nc2ccccc2SCC#N)cc1	SENP1 inh 46 (no result: HSP90 refold inh) | SENP1 conf inactive | SENP1 kin conf inactive
Cc1ccc(S(=O)(=O)N2CCN(CC(=O)N(CC(C)C)c3c(N)n(CC(C)C)c(=O)[nH]c3=O)CC2)c(C)c1	none
O=C(NCC1CCCO1)c1ccc(COc2ccc(F)cc2)o1 (stereo not given)	none
C=Cc1ccc(CSc2cc(C)nc3nc(C)nn23)cc1	none
CN(N=Cc1cccc2cccnc12)c1ccc([N+](=O)[O-])cc1[N+](=O)[O-]	SENP8 block-2 41, SENP1 inh 31 (no result: SENP6 block, HSP90 refold inh, SENP8 block-1, SENP7 block) | SENP8 inh conf inactive | SENP1 conf 35 | SENP1 kin conf inactive
COc1ccccc1/C=N\Nc1ccccc1[N+](=O)[O-]	SENP6 block 94, SENP8 block-1 90, SENP8 block-2 50, SENP7 block 99 | SENP8 inh conf inactive
O=C(Nc1cccc(Cl)c1)c1ccc(NCCCN2CCOCC2)c([N+](=O)[O-])c1	SENP8 block-2 41 | SENP8 inh conf inactive
O=C(Nc1ccc(N2CCCCC2)cc1)c1ccc2ccccc2n1	SENP8 block-2 40 | SENP8 inh conf inactive
O=C(NCC1CCCO1)c1sc(=S)n2c1[nH]c(=O)c1ccc(C(=O)N3CCCCC3)cc12 (stereo not given)	SENP1 inh 31 | SENP1 conf 42 | SENP1 kin conf inactive
Cc1cc(C(=O)CSCc2nnc3n(CCC(C)C)c(=O)c4ccccc4n23)c(C)n1C	none (no result: SENP6 block, SENP8 block-1, SENP8 block-2, SENP1 inh, SENP7 block)
Cc1[nH]c2ccccc2c1C(=O)C(=O)Nc1ccc2c(c1)OCCO2	none
OC(c1nc2ccccc2[nH]1)C(O)c1nc2ccccc2[nH]1 (stereo not given)	none
CN(C)c1ccc(NC(=O)C2C3C=CC(C3)C2C(=O)O)cc1 (stereo not given)	SENP8 block-2 51 | SENP8 inh conf inactive
COCc1c(C)cc(C)c(/C=N/O)c1C	SENP8 block-2 47 | SENP8 inh conf inactive
COC(=O)c1nn(-c2ccc(OC)cc2)c(=O)cc1Sc1ccc(C)cc1	none
CCN(CC)CCCOC(=O)C(c1ccccc1)c1ccccc1	SENP8 block-2 61.7 | SENP8 inh conf inactive
Cn1c(Cc2ccccc2)nnc1SCC(=O)c1cccs1	SENP8 block-2 40 | SENP8 inh conf inactive
COc1ccc([C@H]2C[C@@H](O)[C@H](n3cc(COC(=O)c4ccccc4)nn3)CN2C(=O)c2cccs2)cc1	none (no result: SENP6 block, HSP90 refold inh, SENP8 block-1, SENP7 block)
COc1ccc(C(=O)N2C=Cc3ccccc3C2C#N)cc1 (stereo not given)	SENP8 block-2 50 (no result: SENP6 block, HSP90 refold inh, SENP8 block-1, SENP7 block) | SENP8 inh conf 74
O=C(c1ccco1)N1CCN(c2ccc([N+](=O)[O-])c(N3CCOCC3)c2)CC1	none
C/C(=N\Nc1ccc(S(N)(=O)=O)cc1[N+](=O)[O-])c1ccc2c(c1)OCO2	SENP8 block-2 47 (no result: SENP6 block, SENP8 block-1, SENP7 block) | SENP8 inh conf inactive
CC(C)c1[nH]nc2c1C(C(C)C)C(C#N)=C(N)O2 (stereo not given)	SENP8 block-2 40 | SENP8 inh conf inactive
O=C1C(=Cc2ccccn2)CCc2ccccc21	none (no result: SENP6 block, HSP90 refold inh, SENP8 block-1, SENP7 block)
COc1ccc(/C=C2/SC(=S)N(NS(=O)(=O)c3ccccc3)C2=O)cc1	none
COc1ccccc1C(=O)NC(=O)CSc1nncn1C(C)C	none (no result: HSP90 refold inh)
CCOC(=O)c1[nH]c(C)c(C(=O)OCC(=O)N2CCCCC2C)c1C (stereo not given)	SENP8 block-2 41 | SENP8 inh conf inactive
COCCNC(=O)/C(C#N)=C/c1cccs1	none
COc1ccc(CN(C(=O)c2cc(=O)c3ccccc3o2)C2CCS(=O)(=O)C2)cc1OC (stereo not given)	none
CCOc1ccc(C(C)NC(=O)c2ccc3c(c2)NC(=O)C(C)S3)cc1OCC (stereo not given)	none (no result: HSP90 refold inh)
C=CCNC(=O)c1cccc2c1C(=O)c1ccc(N3CCOCC3)cc1S2(=O)=O	SENP1 inh 80 (no result: HSP90 refold inh) | SENP1 conf 61 | SENP1 kin conf 45
Cc1ccc(-c2cc(C(=O)N/N=C/c3c(C)nn(C)c3C)c3ccccc3n2)c(C)c1	none
O=C(CSC1=NNC(c2ccccn2)S1)Nc1ccccc1 (stereo not given)	SENP8 block-2 47.6 | SENP8 inh conf inactive
O=[N+]([O-])c1ccc(C=NNc2ccccc2)cc1	SENP8 block-2 44, SENP1 inh 72 (no result: SENP6 block, HSP90 refold inh, SENP8 block-1, SENP7 block) | SENP8 inh conf inactive | SENP1 conf 59 | SENP1 kin conf 43
C[C@H](NC(=O)c1cc2cc(Cl)ccc2n1C)C(=O)N1CCC[C@H]1C(=O)O	none
C#CC1CCCCC1NC(=O)Nc1cnccc1C(F)(F)F (stereo not given)	none
O=C1CC(c2ccco2)CC(O)=C1C=NCCN1CCNCC1 (stereo not given)	none
CC1=CCC(/C=N\Nc2nnc3c(n2)[nH]c2ccccc23)CC1 (stereo not given)	none (no result: SENP8 block-2, SENP1 inh)
Cc1ccc(F)cc1NC(=O)C1CC(=O)N(CCc2ccccc2)C1 (stereo not given)	none
COc1ccc(N=Nc2nc3cc(Br)c(Br)cc3n2C)c(OC)c1	SENP1 inh 61 (no result: SENP6 block, SENP8 block-1, SENP7 block) | SENP1 conf inactive | SENP1 kin conf 44
CC1=NN(c2ccc(C)cc2C)C(=O)C1C(c1cccc(O)c1)C1C(=O)N(c2ccc(C)cc2C)N=C1C (stereo not given)	SENP8 block-2 60 | SENP8 inh conf 44
C[C@@H]1CN([C@H](C)CO)C(=O)CCCn2cc(nn2)CO[C@H]1CN(C)S(=O)(=O)c1ccc(-c2ccccc2)cc1	none (no result: SENP6 block, HSP90 refold inh, SENP8 block-1, SENP7 block)
